From PubChem
Compounds with a hit are over-represented: about 3.8% of the library has one in this group of screens.
KCNQ1 inh: blocks the human KCNQ1 potassium channel | P51787 | CHO-K1 KCNQ1, FluxOR thallium flux fluorescence; active compounds read high | B-score at 10 µM | 1.3% of 310,000 active;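 active = compounds whose thallium flux B-score, printed positive for inhibition, exceeds three library SD while starting fluorescence stays within three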;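 note: channel opened by potassium depolarization with thallium stimulus after 20 min compound exposure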
Kir21 inh: Kir2.1 (mouse) channel inhibition | P35561 | AID 1672 | 0.85% of 310,000 active | B-score at 10 µM | HEK293-Kir2.1, FluxOR thallium flux fluorescence; active compounds read low;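 active = fluorescence ratio B-score at or below minus 3 SD of library scores, with starting-brightness B-score within 2 SD, cut at about -4.2 in these data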;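 note: channel flux triggered by added potassium and thallium sulfate stimulus; B-score of peak minus minimum fluorescence over baseline after thallium stimulus; more negative B-score means stronger Kir2.1 block with less thallium influx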
KCNQ1 pot: human KCNQ1 channel potentiation or activation | B-score at 10 µM | P51787 | 0.35% of 310,000 active | CHO-K1 KCNQ1, thallium flux FluxOR fluorescence; active compounds read high;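 active = fluorescence ratio B-score, a plate-corrected score, at least three library SD, with initial intensity B-score within 5 SD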
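Schedule – 37 °C overnight plating, 90-min dark dye load, 20-min compound pretreatment · System – stable KCNQ1 CHO-K1 line · Probe or stimulus – thallium- and potassium-containing depolarizing buffer · Measured by – kinetic FluxOR fluorescence, 10 s baseline plus 110 s post-stimulus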
hERG protect: hERG (human) protection from proarrhythmic block; Q12809; CHO-hERG, FluxOR thallium flux, dofetilide IC70 present; activation (rescue from dofetilide block), less the hit threshold, % at 10 µM; 0.51% of 310,000 active;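 active = activation above the mean of controls blocked by dofetilide plus 5 SD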;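 note: thallium influx through hERG after potassium depolarization seen as dye fluorescence rise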
KCNK3 block: human KCNK3 channel inhibition, primary screen | O14649 | CHO-KCNK3 thallium flux, FluxOR fluorescence; active compounds read low | B-score at 10 µM | 0.84% of 340,000 active | AID 602410;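 active = B-score under library mean minus 4 SD, starting fluorescence ratio at most library mean plus 5 SD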;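 note: more negative B-score means stronger inhibition of thallium flux through KCNK3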
KCNK9 inh: inhibitors of human KCNK9 two-pore domain potassium channel; Q9NPC2; HEK293 KCNK9, FluxOR thallium flux fluorescence; active compounds read low; B-score at 10 µM; 1.2% of 310,000 active;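 active = ratio B-score over 3 SD below the library mean, with starting fluorescence within 5 SD of its mean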;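 note: negative B-score means less thallium flux so channel inhibition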
Target sequence (Q9NPC2 whole entry, looked up, the tested form may be a part): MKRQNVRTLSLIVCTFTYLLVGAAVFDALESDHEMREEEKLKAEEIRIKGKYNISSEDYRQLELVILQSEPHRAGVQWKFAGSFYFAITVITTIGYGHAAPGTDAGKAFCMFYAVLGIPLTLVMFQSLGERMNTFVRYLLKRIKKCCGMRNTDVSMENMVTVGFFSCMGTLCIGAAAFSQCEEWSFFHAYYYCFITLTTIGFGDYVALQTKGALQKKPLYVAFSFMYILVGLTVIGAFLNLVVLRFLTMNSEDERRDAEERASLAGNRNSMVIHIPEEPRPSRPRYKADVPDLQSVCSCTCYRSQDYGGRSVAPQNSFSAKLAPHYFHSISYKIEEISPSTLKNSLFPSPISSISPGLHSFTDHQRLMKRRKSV
* hit, by the source's call; i = inactive; · = not tested or not shown.

SMILES	KCNQ1 inh	Kir21 inh	KCNQ1 pot	hERG protect	KCNK3 block	KCNK9 inh
O=C(CN1CCN(S(=O)(=O)c2ccc(Br)cc2)CC1)N/N=C/c1ccccc1C(=O)O	i	-0.07	i	-3	i	i
Cc1cc(C)cc(CSCC(=O)NN=C2CCCCCC2)c1	i	-10*	i	-10	i	i
O=C(NCCn1cc(SCc2ccccc2)c2ccccc21)c1c(F)cccc1F	i	-0.68	i	-12	i	i
CCNC(=S)Nc1scc(-c2ccccc2)c1C(=O)OCC	i	0.29	23*	6.0*	i	i
Cc1ccccc1C(=O)c1cccn1CC(=O)NC(C)c1ccccc1 (stereo not drawn)	i	-4.4*	i	1	i	i
Cc1nc2ccccc2c2c1C(=O)N(C)C2=O	i	1.1	i	5.7*	i	i
CCn1c(SCc2cccc(C(=O)O)c2)nnc1-c1ccccc1	i	0.02	i	-6	i	i
CC(=O)c1cn(Cc2ccccc2)c(=O)n(Cc2ccc(F)cc2)c1=O	i	-0.23	i	-3	i	i
CC(=O)n1cc(N(C(=O)CCl)c2ccc([N+](=O)[O-])cc2)c2ccccc21	7*	-3	i	-13	i	i
Cc1ccc(-c2[nH]nc3c2C(c2cccnc2)C(C#N)=C(N)O3)cc1 (stereo not drawn)	i	0.61	i	5.0*	i	i
COc1cccc(/C=C/C(=O)OCC(=O)Nc2cccc(S(=O)(=O)N3CCOCC3)c2)c1OC	i	-1.1	i	-10	i	i
S=C(Nc1ccc(Br)cc1)N1CCn2cccc2C1c1cccnc1 (stereo not drawn)	i	1.4	22*	-16	i	i
CC(C)C(OC(=O)c1ccccc1)c1nccc2ccccc12 (stereo not drawn)	i	-0.02	i	-21	i	i
Cc1cccnc1CCNC(=O)c1ccc(OC2CCN(Cc3ccccn3)CC2)cc1	i	-1.1	i	-11	i	i
O/N=C(\c1ccccc1)c1nccc2ccccc12	i	2	i	-9	i	i
CSCCC(NC(=O)c1cccc(S(=O)(=O)N2CCN(C(C)=O)CC2)c1)c1nc2ccccc2[nH]1 (stereo not drawn)	·	·	·	·	i	·
Cc1ccc(S(=O)(=O)N(C)C)cc1-n1c(SCC(=O)Nc2ccc(F)cc2Cl)nc2ccccc2c1=O	i	-2.6	i	-7	i	-8*
O=C(COC(=O)c1cncc(Br)c1)NCc1cccs1	·	·	·	·	i	·
Cc1ccc(C)c(N2CCN(C(=O)CCc3nc(-c4ccccc4)no3)CC2)c1	·	·	·	·	i	·
CCOCCc1c(O)nc(SC)[nH]c1=O	i	-9.3e-16	8*	0	i	i
N#CCCN(C(=O)CN1CCN(S(=O)(=O)c2ccc(Cl)s2)CC1)c1ccc(F)cc1	·	·	·	·	i	·
C=CCOc1ccc(CN(C)CC(O)COc2cccc3ccccc23)cc1 (stereo not drawn)	i	-4.6*	i	-18	i	i
CC(=O)c1ccccc1OC(=O)c1ccc(-c2ccccc2)cc1	i	-2.6	i	-3	i	-6.7*
CCN(C1CCS(=O)(=O)C1)S(=O)(=O)c1ccc2ccccc2c1 (stereo not drawn)	i	-0.08	i	-4	i	i
CN(CCOc1ccccc1Cl)Cc1ccccc1	i	-0.62	i	-2	i	i
SMILES	KCNQ1 inh	Kir21 inh	KCNQ1 pot	hERG protect	KCNK3 block	KCNK9 inh
OC(COC(c1ccccc1)c1ccccc1)CN1CCCCC1 (stereo not drawn)	i	-1.9	i	6.4*	i	i
COc1ccc([N+](=O)[O-])cc1N/C(=N/S(=O)(=O)c1ccccc1)c1ccccc1	i	0.01	i	-12	i	i
CC1CCCCC12NC(=O)N(CC(=O)OCC(=O)N(C)C1CCCCC1)C2=O (stereo not drawn)	·	·	·	·	i	·
COc1ccccc1N1CCN(C(=O)c2ccc(Cl)c(S(=O)(=O)N3CCOCC3)c2)CC1	i	-2.5	i	-9	i	i
COc1cccc(CNc2ccc(S(N)(=O)=O)cc2)c1OCc1ccccc1F	i	-5.1*	i	-11	i	i
Clc1ccccc1OCCn1ccnc1	i	-1.4	i	-13	i	i
CCCCCCCCCCn1ccc(=N)cc1	9*	-3.1	i	-24	i	i
